Source: ChEMBL document CHEMBL4732185, “Synthesis, biological evaluation and structure-activity relationship of novel dichloroacetophenones targeting pyruvate dehydrogenase kinases with potent anticancer activity” (Eur J Med Chem, 2021)
Calls of active or inactive are those of the source. The rule behind the calls is not given here.

Tests used:
MCF7 [1] = assay: Antiproliferative activity against human MCF7 cells assessed as growth inhibition at 10 uM after 72 hrs by MTT assay relative to control; type: functional; details: read-out: GI
How it was run: (§1)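 Single-concentration MTT screen on MCF-7 and A549 cells grown in DMEM + 10% FBS. Cells at 3000–6000/well, cultured overnight, then given compound in buffer with 1% DMSO for 72 h. MTT (0.5 mg/mL) added for 4 h, formazan dissolved in DMSO, A570 read. Percent inhibition reported as the average ± S.D. of three independent measurements.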

MCF7 [2] = assay: Antiproliferative activity against human MCF7 cells assessed as growth inhibition at 1 uM after 72 hrs by MTT assay relative to control; type: functional; details: for inhibition of growth at 1 µM: read-out: GI; how it was run: as §1
A549 [3] = assay: Antiproliferative activity against human A549 cells assessed as growth inhibition at 10 uM after 72 hrs by MTT assay relative to control; type: functional; details: read-out: GI; how it was run: as §1
A549 [4] = assay: Antiproliferative activity against human A549 cells assessed as growth inhibition at 1 uM after 72 hrs by MTT assay relative to control; type: functional; details: for inhibition of growth at 1 µM: read-out: GI; how it was run: as §1
Homo sapiens = organism: Homo sapiens; assay: Inhibition of PDK (unknown origin) using RYHGHSMSDP as substrate at 1 uM after 30 mins by Kinase-Glo luminescent assay

| Compound | inhibition of growth at 10 µM (MCF7 [1]) [%] | inhibition of growth at 1 µM (MCF7 [2]) [%] | inhibition of growth at 10 µM (A549 [3]) [%] | inhibition of growth at 1 µM (A549 [4]) [%] | inhibition (Homo sapiens) [%] | growth inhibition (GI) (MCF7 [2]) | growth inhibition (GI) (A549 [4]) |
| --- | --- | --- | --- | --- | --- | --- | --- |
| O=C(c1ccc(NC2CC2)c([N+](=O)[O-])c1)C(Cl)Cl | 96 | 25.7 | 95.7 | 21.6 | 17.5 | – | – |
| O=C(c1ccc(Nc2ccc(F)cc2)c([N+](=O)[O-])c1)C(Cl)Cl | 97.8 | 17.9 | 98.9 | 23.2 | 50.1 | – | – |
| O=C(c1ccc(-n2ccnc2[N+](=O)[O-])c([N+](=O)[O-])c1)C(Cl)Cl | 21.4 | – | 80.9 | – | 8.1 | inactive | inactive |
| O=C(c1ccc(-c2ccc(F)cc2)c([N+](=O)[O-])c1)C(Cl)Cl | 91.6 | 30.8 | 95.3 | 44.7 | 12.1 | – | – |
| O=C(c1ccc(N2CCNCC2)c([N+](=O)[O-])c1)C(Cl)Cl | 57 | – | 93.1 | 22.6 | 48.6 | inactive | – |
| O=C(c1ccc(-c2ccccc2)c([N+](=O)[O-])c1)C(Cl)Cl | 56.2 | 15.8 | 92.6 | 8.9 | 25.6 | – | – |
| CCOc1ccc(Nc2ccc(C(=O)C(Cl)Cl)cc2[N+](=O)[O-])cc1 | 93.8 | 18.8 | 97.4 | 52.9 | 68.7 | – | – |
| Cc1ccc(Nc2ccc(C(=O)C(Cl)Cl)cc2[N+](=O)[O-])cc1 | 88.9 | 12.1 | 97.3 | 48.1 | 64.4 | – | – |
| CC(C)c1ccc(Sc2ccc(C(=O)C(Cl)Cl)cc2[N+](=O)[O-])cc1 | 79.8 | 18.9 | 76.3 | 12.9 | 19.5 | – | – |
| O=C(c1ccc(-c2ccsc2)c([N+](=O)[O-])c1)C(Cl)Cl | 43.5 | 7.5 | 94.4 | 14.4 | 26.5 | – | – |
| Cc1ccc(-c2ccc(C(=O)C(Cl)Cl)cc2[N+](=O)[O-])cc1 | 89.1 | 26.4 | 96 | 13.8 | 5.9 | – | – |
| O=C(c1ccc(-c2ccc(OC(F)(F)F)cc2)c([N+](=O)[O-])c1)C(Cl)Cl | 97.8 | 24.7 | 93.6 | 36.3 | 21.4 | – | – |
| COc1ccc(Nc2ccc(C(=O)C(Cl)Cl)cc2[N+](=O)[O-])cc1 | 95.9 | 29.2 | 97.7 | 45 | 55.7 | – | – |
| CN(C)c1ccc(Nc2ccc(C(=O)C(Cl)Cl)cc2[N+](=O)[O-])cc1 | 93.2 | 31.6 | 98.6 | 75 | 88.2 | – | – |
| O=C(c1ccc(N2CCOCC2)c([N+](=O)[O-])c1)C(Cl)Cl | 90.4 | 18.9 | 95.6 | 10.1 | 36.9 | – | – |
| COc1cccc2c1C(=O)c1c(O)c3c(c(O)c1C2=O)C[C@@](O)(C(=O)CO)C[C@@H]3O[C@H]1C[C@H](N)[C@H](O)[C@H](C)O1 [DOXORUBICIN] | 97.5 | 59.8 | 98.5 | 81.2 | – | – | – |
